TIME and Activity data for three molecules are collected here from ChEMBL document CHEMBL1147875, “Novel 1-oxyl-2-substitutedphenyl-4,4,5,5-tetramethylimidazolines: synthesis, selectively analgesic action, and QSAR analysis” (2007).

Experiment [1] deals with Mus musculus. Description: Effect on bleeding time in ICR mouse tail at 1.3 mmol/kg, ip after 60 mins. It is filed as functional. The essentials: (§1)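 Mice given 1.30 mmol/kg body weight. Tail bleeding time measured before dosing and at 5, 15, 30 and 60 min after dosing. Saline as vehicle control.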
In experiment [2] the test system is Mus musculus. Put plainly: Analgesic activity in ICR mouse assessed as pain threshold variation at 0.0013 mmol/kg, ip after 60 mins by tail flick test. It is filed as functional, organism-based. A digest of the protocol: (§2)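 Male ICR mice (25 2 g), 12/12 light/dark cycle, 21 2 °C, acclimated one day. Single ip injection in 0.2 ml saline with 0.01 ml DMSO and 0.02 ml Tween 80. Tail-flick pain threshold measured before dosing (BPT) and at 30 min intervals for 150 min. PTV = (post-dose threshold − BPT)/BPT, averaged per animal. Saline controls; ANOVA, p < 0.05.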
On the technique in general: In hot-plate and tail-flick tests a longer latency is read as antinociception.

Experiment [3] has as its system Aorta. Put plainly: Vasorelaxant activity in rat aortic strips assessed as inhibition of noradrenaline-induced vasoconstriction at 20 umol/l. It is filed as functional. More on the design: scale not given: the % may be the effect or the level left.
Experiment [4] deals with Mus musculus. Put plainly: Analgesic activity in ICR mouse assessed as pain threshold variation at 0.13 mmol/kg, ip after 30 mins by tail flick test. Type of experiment: functional. The essentials: as §2
Experiment [5] deals with Mus musculus. Description: Analgesic activity in ICR mouse assessed as pain threshold variation at 0.0013 mmol/kg, ip after 150 mins by tail flick test. It is filed as functional, organism-based. The essentials:
as §2

In experiment [6] the test system is Aorta. Put plainly: Vasorelaxant activity in rat aortic strips assessed as inhibition of noradrenaline-induced vasoconstriction at 100 umol/l. More on the design: scale not given: the % may be the effect or the level left. Type of experiment: functional.
Experiment [7] relates to Mus musculus. Put plainly: Analgesic activity in ICR mouse assessed as pain threshold variation at 0.013 mmol/kg, ip after 120 mins by tail flick test. Type of experiment: functional, organism-based. A digest of the protocol:
as §2

Experiment [8] has as its system Mus musculus. Put plainly: Analgesic activity in ICR mouse assessed as pain threshold variation at 0.013 mmol/kg, ip after 30 mins by tail flick test. It is filed as functional, organism-based. A digest of the protocol: as §2
Experiment [9] concerns Mus musculus. Put plainly: Analgesic activity in ICR mouse assessed as pain threshold variation at 0.13 mmol/kg, ip after 120 mins by tail flick test. It is filed as functional. A digest of the protocol:
as §2

The test system of experiment [10] is Mus musculus. Put plainly: Analgesic activity in ICR mouse assessed as pain threshold variation at 0.13 mmol/kg, ip after 60 mins by tail flick test. Type of experiment: functional. A digest of the protocol: as §2
In experiment [11] the test system is Mus musculus. Put plainly: Analgesic activity in ICR mouse assessed as pain threshold variation at 0.013 mmol/kg, ip after 60 mins by tail flick test. It is filed as functional, organism-based. A digest of the protocol:
as §2

The subject of experiment [12] is Mus musculus. Description: Analgesic activity in ICR mouse assessed as pain threshold variation at 0.13 mmol/kg, ip after 150 mins by tail flick test. It is filed as functional. A digest of the protocol:
as §2

Experiment [13] deals with Mus musculus. Description: Effect on bleeding time in ICR mouse tail at 1.3 mmol/kg, ip after 15 mins. It is filed as functional. A digest of the protocol:
as §1

Experiment [14] concerns Mus musculus. Description: Analgesic activity in ICR mouse assessed as pain threshold variation at 0.0013 mmol/kg, ip after 90 mins by tail flick test. It is filed as functional, organism-based. A digest of the protocol: as §2
The test system of experiment [15] is Mus musculus. Put plainly: Effect on bleeding time in ICR mouse tail at 1.3 mmol/kg, ip after 5 mins. Type of experiment: functional. The essentials:
as §1

Experiment [16] deals with Mus musculus. Description: Analgesic activity in ICR mouse assessed as pain threshold variation at 0.013 mmol/kg, ip after 90 mins by tail flick test. It is filed as functional, organism-based. The essentials:
as §2

In experiment [17] the test system is Aorta. Description: Vasorelaxant activity in rat aortic strips assessed as inhibition of noradrenaline-induced vasoconstriction at 500 umol/l. More on the design: scale not given: the % may be the effect or the level left. Type of experiment: functional.
Experiment [18] concerns Mus musculus. Put plainly: Analgesic activity in ICR mouse assessed as pain threshold variation at 0.0013 mmol/kg, ip after 30 mins by tail flick test. Type of experiment: functional, organism-based. A digest of the protocol: as §2
For experiment [19], the system named is Mus musculus. Put plainly: Analgesic activity in ICR mouse assessed as pain threshold variation at 0.013 mmol/kg, ip after 150 mins by tail flick test. Type of experiment: functional, organism-based. The essentials: as §2
In experiment [20] the test system is Mus musculus. Description: Analgesic activity in ICR mouse assessed as pain threshold variation at 0.13 mmol/kg, ip after 90 mins by tail flick test. It is filed as functional. A digest of the protocol:
as §2

The test system of experiment [21] is Mus musculus. Put plainly: Effect on bleeding time in ICR mouse tail at 1.3 mmol/kg, ip after 30 mins. It is filed as functional. The essentials:
as §1

The subject of experiment [22] is Mus musculus. Description: Analgesic activity in ICR mouse assessed as pain threshold variation at 0.0013 mmol/kg, ip after 120 mins by tail flick test. Type of experiment: functional, organism-based. A digest of the protocol: as §2

For the molecule `COc1ccc(C2=NC(C)(C)C(C)(C)N2[O])cc1`, the TIME in experiment [1] is 0.0331 h; in [13], 0.0324 h; in [15], 0.0327 h; in [21], 0.0331 h. Moreover, the Activity in experiment [2] is 55.2; in experiment [3], 6.88%; in experiment [4] it was 35.3; in experiment [5], 22.6; in experiment [6] it was 23.1%; in experiment [7] it was 50.2. For the same molecule, the Activity was found to be 25 in experiment [8]; 68.7 in [9]; 103 in [10]; 89.7 in experiment [11]; 53 in [12]; 50.5 in experiment [14]. Also, the Activity in [16] worked out at 82.5; in experiment [17], 35.1%; in experiment [18], 14.9; in experiment [19] it was 34.4; in experiment [20] it was 99.3; in experiment [22] it was 38.4.

In the case of `CC1(C)N=C(c2cccc(O)c2)N([O])C1(C)C`, the TIME is 0.0326 h in [1], 0.0326 h in experiment [13], 0.033 h in [15] and 0.0331 h in experiment [21]. For the same molecule, the Activity in experiment [2] was found to be 25.6; in [3], 7.06%; in [4], 49.6; in [5], 33.5; in experiment [6], 23%; in experiment [7] it was 59.9. Besides, the Activity turned out to be 35.7 in experiment [8]; 72.7 in [9]; 50.3 in [10]; 37.8 in [11]; 70.8 in experiment [12]; 30.7 in experiment [14]. The Activity in experiment [16] was 42.8; in [17], 35.7%; in experiment [18] it was 24.2; in experiment [19], 52.1; in experiment [20], 54; in experiment [22], 35.2.

As to `CC1(C)N=C(c2ccccc2F)N([O])C1(C)C`, the TIME in [1] was found to be 0.0326 h; in experiment [13] it was 0.0329 h; in experiment [15], 0.0331 h; in experiment [21] it was 0.0328 h. The Activity in experiment [2] stood at 33.5; in experiment [3], 5%; in experiment [4], 62.2; in experiment [5], 44.5; in experiment [6] it was 14.9%; in experiment [7], 49.8. In addition, the Activity in experiment [8] came to 49.3; in experiment [9], 62; in experiment [10] it was 67.8; in [11], 51.3; in experiment [12], 86.8; in experiment [14] it was 31.8. Moreover, the Activity in [16] was 50.7; in [17], 23.4%; in experiment [18], 31.3; in [19], 64.5; in experiment [20], 63.3; in experiment [22], 30.4.
